Source: ChEMBL document CHEMBL5344414, “Maleimide constrained BAD BH3 domain peptides as BCL-xL Inhibitors: A versatile approach to rapidly identify sites compatible with peptide constraining” (Bioorg Med Chem Lett, 2023)
Where a SMILES comes first, the peptide text is derived from it.

Target: BCL2L1/BAD (Homo sapiens, UniProt Q07817)
Assay: Inhibition of BAD/His-SUMO tagged BCL-XL (1 to 209 residues; missing 27 to 82 residues) (unknown origin) overexpressed in Escherichia coli BL21 protein-protein interaction by fluorescence anisotropy competition assay
Summary of the method: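 Final conditions: 200 nM BCL-xL, 50 nM tracer, 20 mM Tris, 150 mM NaCl, pH 7.6, 20 °C, with peptide titrated. Tracer Kd for BCL-xL was determined beforehand by direct titration (6 nM-125 μM protein).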

BCL2L1/BAD, sequence (Q92934 whole entry, the tested form may be a part): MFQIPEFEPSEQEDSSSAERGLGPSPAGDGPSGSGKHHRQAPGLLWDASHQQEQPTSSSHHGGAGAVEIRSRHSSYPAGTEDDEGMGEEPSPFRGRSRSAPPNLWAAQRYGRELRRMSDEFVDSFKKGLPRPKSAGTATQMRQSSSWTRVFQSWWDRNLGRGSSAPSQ
BCL2L1/BAD, sequence (Q07817 whole entry, the tested form may be a part): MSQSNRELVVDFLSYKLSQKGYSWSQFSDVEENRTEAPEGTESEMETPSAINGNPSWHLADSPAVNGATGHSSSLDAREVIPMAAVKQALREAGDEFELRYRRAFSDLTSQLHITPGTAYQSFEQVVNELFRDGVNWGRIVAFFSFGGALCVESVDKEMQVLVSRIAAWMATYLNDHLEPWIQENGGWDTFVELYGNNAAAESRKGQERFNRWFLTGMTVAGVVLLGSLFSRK

Row | SMILES | IC50
1 | CSCC[C@H](NC(=O)[C@H](CCCNC(=N)N)NC(=O)[C@H](CCCNC(=N)N)NC(=O)[C@H](CC(C)C)NC(=O)[C@H](CS)NC(=O)[C@H](CCCNC(=N)N)NC(=O)CNC(=O)[C@H](Cc1ccc(O)cc1)NC(=O)[C@H](CS)NC(C)=O)C(=O)N[C@@H](CO)C(=O)N[C@@H](CC(=O)O)C(=O)N[C@@H](CCC(=O)O)C(=O)N[C@@H](Cc1ccccc1)C(=O)N[C@H](C(=O)N[C@@H](CC(=O)O)C(=O)N[C@@H](CO)C(=O)N[C@@H](Cc1ccccc1)C(=O)N[C@@H](CCCCN)C(=O)N[C@@H](CCCCN)C(N)=O)C(C)C (Ac-CYGRCLRRMSDEFVDSFKK-NH2) | 5.1 µM
2 | CSCC[C@H](NC(=O)[C@H](CCCNC(=N)N)NC(=O)[C@H](CS)NC(=O)[C@H](CC(C)C)NC(=O)[C@H](CCC(=O)O)NC(=O)[C@H](CCCNC(=N)N)NC(=O)[C@H](CS)NC(=O)[C@H](Cc1ccc(O)cc1)NC(=O)[C@H](CCCNC(=N)N)NC(C)=O)C(=O)N[C@@H](CO)C(=O)N[C@@H](CC(=O)O)C(=O)N[C@@H](CCC(=O)O)C(=O)N[C@@H](Cc1ccccc1)C(=O)N[C@H](C(=O)N[C@@H](CC(=O)O)C(=O)N[C@@H](CO)C(=O)N[C@@H](Cc1ccccc1)C(=O)N[C@@H](CCCCN)C(=O)N[C@@H](CCCCN)C(N)=O)C(C)C (Ac-RYCRELCRMSDEFVDSFKK-NH2) | 11.8 µM
3 | CSCC[C@H](NC(=O)[C@H](CCCNC(=N)N)NC(=O)[C@H](CCCNC(=N)N)NC(=O)[C@H](CC(C)C)NC(=O)[C@H](CCC(=O)O)NC(=O)[C@H](CCCNC(=N)N)NC(=O)CNC(=O)[C@H](Cc1ccc(O)cc1)NC(=O)[C@H](CCCNC(=N)N)NC(C)=O)C(=O)N[C@@H](CO)C(=O)N[C@@H](CC(=O)O)C(=O)N[C@@H](CS)C(=O)N[C@@H](Cc1ccccc1)C(=O)N[C@H](C(=O)N[C@@H](CC(=O)O)C(=O)N[C@@H](CS)C(=O)N[C@@H](Cc1ccccc1)C(=O)N[C@@H](CCCCN)C(=O)N[C@@H](CCCCN)C(N)=O)C(C)C (Ac-RYGRELRRMSDCFVDCFKK-NH2) | 4.5 µM
4 | CSCC[C@H](NC(=O)[C@H](CS)NC(=O)[C@H](CCCNC(=N)N)NC(=O)[C@H](CC(C)C)NC(=O)[C@H](CCC(=O)O)NC(=O)[C@H](CS)NC(=O)CNC(=O)[C@H](Cc1ccc(O)cc1)NC(=O)[C@H](CCCNC(=N)N)NC(C)=O)C(=O)N[C@@H](CO)C(=O)N[C@@H](CC(=O)O)C(=O)N[C@@H](CCC(=O)O)C(=O)N[C@@H](Cc1ccccc1)C(=O)N[C@H](C(=O)N[C@@H](CC(=O)O)C(=O)N[C@@H](CO)C(=O)N[C@@H](Cc1ccccc1)C(=O)N[C@@H](CCCCN)C(=O)N[C@@H](CCCCN)C(N)=O)C(C)C (Ac-RYGCELRCMSDEFVDSFKK-NH2) | 6.8 µM
5 | CSCC[C@H](NC(=O)[C@H](CCCNC(=N)N)NC(=O)[C@H](CCCNC(=N)N)NC(=O)[C@H](CC(C)C)NC(=O)[C@H](CCC(=O)O)NC(=O)[C@H](CCCNC(=N)N)NC(=O)CNC(=O)[C@H](Cc1ccc(O)cc1)NC(=O)[C@H](CCCNC(=N)N)NC(C)=O)C(=O)N[C@@H](CS)C(=O)N[C@@H](CC(=O)O)C(=O)N[C@@H](CCC(=O)O)C(=O)N[C@@H](Cc1ccccc1)C(=O)N[C@@H](CS)C(=O)N[C@@H](CC(=O)O)C(=O)N[C@@H](CO)C(=O)N[C@@H](Cc1ccccc1)C(=O)N[C@@H](CCCCN)C(=O)N[C@@H](CCCCN)C(N)=O (Ac-RYGRELRRMCDEFCDSFKK-NH2) | 2.9 µM
6 | CSCC[C@H](NC(=O)[C@H](CCCNC(=N)N)NC(=O)[C@H](CS)NC(=O)[C@H](CC(C)C)NC(=O)[C@H](CCC(=O)O)NC(=O)[C@H](CCCNC(=N)N)NC(=O)CNC(=O)[C@H](Cc1ccc(O)cc1)NC(=O)[C@H](CCCNC(=N)N)NC(C)=O)C(=O)N[C@@H](CO)C(=O)N[C@@H](CS)C(=O)N[C@@H](CCC(=O)O)C(=O)N[C@@H](Cc1ccccc1)C(=O)N[C@H](C(=O)N[C@@H](CC(=O)O)C(=O)N[C@@H](CO)C(=O)N[C@@H](Cc1ccccc1)C(=O)N[C@@H](CCCCN)C(=O)N[C@@H](CCCCN)C(N)=O)C(C)C (Ac-RYGRELCRMSCEFVDSFKK-NH2) | > 50 µM

More lines, now with the values ahead:

Row | IC50 | SMILES
7 | > 50 µM | CSCC[C@H](NC(=O)[C@@H]1CS2=S(C[C@H](NC(=O)CNC(=O)[C@H](Cc3ccc(O)cc3)NC(=O)[C@H](CCCNC(=N)N)NC(C)=O)C(=O)N[C@@H](CCC(=O)O)C(=O)N[C@@H](CC(C)C)C(=O)N[C@@H](CCCNC(=N)N)C(=O)N1)C(=O)NC2=O)C(=O)N[C@@H](CO)C(=O)N[C@@H](CC(=O)O)C(=O)N[C@@H](CCC(=O)O)C(=O)N[C@@H](Cc1ccccc1)C(=O)N[C@H](C(=O)N[C@@H](CC(=O)O)C(=O)N[C@@H](CO)C(=O)N[C@@H](Cc1ccccc1)C(=O)N[C@@H](CCCCN)C(=O)N[C@@H](CCCCN)C(N)=O)C(C)C (stereo partly specified)
8 | > 50 µM | CSCC[C@H](NC(=O)[C@H](CCCNC(=N)N)NC(=O)[C@H](CCCNC(=N)N)NC(=O)[C@H](CC(C)C)NC(=O)[C@H](CCC(=O)O)NC(=O)[C@H](CCCNC(=N)N)NC(=O)CNC(=O)[C@H](Cc1ccc(O)cc1)NC(=O)[C@H](CCCNC(=N)N)NC(C)=O)C(=O)N[C@@H](CO)C(=O)N[C@H]1CS2=S(C[C@@H](C(=O)N[C@@H](CO)C(=O)N[C@@H](Cc3ccccc3)C(=O)N[C@@H](CCCCN)C(=O)N[C@@H](CCCCN)C(N)=O)NC(=O)[C@H](C(C)C)NC(=O)[C@H](Cc3ccccc3)NC(=O)[C@H](CCC(=O)O)NC1=O)C(=O)NC2=O (stereo partly specified)
9 | > 50 µM | CSCC[C@H](NC(=O)[C@H](CCCNC(=N)N)NC(=O)[C@@H]1CS2=S(C[C@H](NC(=O)[C@H](Cc3ccc(O)cc3)NC(=O)[C@H](CCCNC(=N)N)NC(C)=O)C(=O)N[C@@H](CCCNC(=N)N)C(=O)N[C@@H](CCC(=O)O)C(=O)N[C@@H](CC(C)C)C(=O)N1)C(=O)NC2=O)C(=O)N[C@@H](CO)C(=O)N[C@@H](CC(=O)O)C(=O)N[C@@H](CCC(=O)O)C(=O)N[C@@H](Cc1ccccc1)C(=O)N[C@H](C(=O)N[C@@H](CC(=O)O)C(=O)N[C@@H](CO)C(=O)N[C@@H](Cc1ccccc1)C(=O)N[C@@H](CCCCN)C(=O)N[C@@H](CCCCN)C(N)=O)C(C)C (stereo partly specified)
10 | > 50 µM | CSCC[C@H](NC(=O)[C@H](CCCNC(=N)N)NC(=O)[C@H](CCCNC(=N)N)NC(=O)[C@H](CC(C)C)NC(=O)[C@H](CCC(=O)O)NC(=O)[C@H](CCCNC(=N)N)NC(=O)CNC(=O)[C@H](Cc1ccc(O)cc1)NC(=O)[C@H](CCCNC(=N)N)NC(C)=O)C(=O)N[C@@H](CO)C(=O)N[C@@H](CS)C(=O)N[C@@H](CCC(=O)O)C(=O)N[C@@H](Cc1ccccc1)C(=O)N[C@H](C(=O)N[C@@H](CS)C(=O)N[C@@H](CO)C(=O)N[C@@H](Cc1ccccc1)C(=O)N[C@@H](CCCCN)C(=O)N[C@@H](CCCCN)C(N)=O)C(C)C (Ac-RYGRELRRMSCEFVCSFKK-NH2)
11 | 5.5 µM | CSCC[C@H](NC(=O)[C@H](CCCNC(=N)N)NC(=O)[C@H](CCCNC(=N)N)NC(=O)[C@H](CC(C)C)NC(=O)[C@@H]1CS2=S(C[C@H](NC(C)=O)C(=O)N[C@@H](Cc3ccc(O)cc3)C(=O)NCC(=O)N[C@@H](CCCNC(=N)N)C(=O)N1)C(=O)NC2=O)C(=O)N[C@@H](CO)C(=O)N[C@@H](CC(=O)O)C(=O)N[C@@H](CCC(=O)O)C(=O)N[C@@H](Cc1ccccc1)C(=O)N[C@H](C(=O)N[C@@H](CC(=O)O)C(=O)N[C@@H](CO)C(=O)N[C@@H](Cc1ccccc1)C(=O)N[C@@H](CCCCN)C(=O)N[C@@H](CCCCN)C(N)=O)C(C)C (stereo partly specified)
